Results reported in ChEMBL document CHEMBL2150936, “Anticancer activity of small amphipathic β²,²-amino acid derivatives” (Eur J Med Chem, 2012).

How the values were obtained:
MRC5 = assay: Cytotoxicity against human MRC5 cells after 4 hrs by MTT assay; assay type: cell-based; conditions: MRC5, 4 h
Procedure, shortened: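 MRC-5 embryonic lung fibroblast monolayers in MEM with 10% FBS were seeded at 1 × 10^5 cells/ml, grown overnight, then medium was replaced with compound solution. Exposure was 4 h at 37 °C, 5% CO2, then MTT for 2 h. Formazan was dissolved in acidic isopropanol (0.04 N HCl) and absorbance read at 590 nm. Background-corrected viability was taken relative to medium-only control, with Triton X-100 as positive control.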

Ramos [1] = assay: Selectivity index, ratio of EC50 for human MRC5 cells to IC50 for human Ramos cells; assay type: functional
Procedure, shortened: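 Ramos cells were seeded at 4 × 10^5 cells/ml in serum-free RPMI-1640, and compounds in RPMI-1640 were added at once. MRC-5 fibroblasts were seeded at 1 × 10^5 cells/ml in MEM with 10% FBS, grown overnight, and the medium was then replaced with compound. Both were incubated 4 h at 37 °C, 5% CO2, then given MTT for 2 h. Formazan was dissolved in acidic isopropanol and read at 590 nm. Survival was expressed relative to the untreated medium control. SI = MRC-5 EC50 / Ramos IC50.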

Ramos [2] = assay: Cytotoxicity against human Ramos cells after 4 hrs by MTT assay; assay type: functional, cell-based
Procedure, shortened: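 Ramos Burkitt's lymphoma cells, kept in suspension in RPMI 1640 with 10% FBS, were seeded at 4 × 10^5 cells/ml in serum-free RPMI 1640. Compounds in RPMI-1640 were added immediately, then 4 h at 37 °C, 5% CO2. MTT was added for a further 2 h, formazan dissolved in acidic isopropanol (0.04 N HCl), and A590 read. Survival was calculated against untreated medium control; 1% Triton X-100 served as positive control.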

Ramos [3] = assay: Selectivity index, ratio of EC50 for human RBC to IC50 for human Ramos cells; assay type: functional
Procedure, shortened: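 Ramos IC50 came from a 4 h MTT assay: cells at 4 × 10^5 cells/ml in serum-free RPMI-1640, compounds added at once, 37 °C, 2 h MTT, read at 590 nm. RBC EC50 came from hemoglobin release at 405 nm: 1% v/v washed human erythrocytes in PBS, 1 h at 37 °C, Triton X-100 reference. SI = RBC EC50 / Ramos IC50.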

[4] = Hemolytic activity in human RBC assessed as hemoglobin release; assay type: ADME, cell-based, Erythrocyte
Procedure, shortened: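 Heparinized human blood was washed three times in PBS pre-warmed to 37 °C to remove plasma. Compounds were dissolved in PBS and mixed with the RBCs to a final 1% v/v erythrocytes. Samples were incubated for 1 h at 37 °C with agitation, then centrifuged. Hemoglobin release was read at 405 nm, relative to 0.1% v/v Triton X-100 (positive control) and PBS (negative control).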

[5] = Homo sapiens, Erythrocyte, read-out: EC50

| SMILES | EC50 (MRC5) [µM] | Selectivity Index (Ramos [1]) | IC50 (Ramos [2]) [µM] | Selectivity Index (Ramos [3]) | EC50 ([4]; erythrocyte) | EC50 [4, 5] [µM] |
| --- | --- | --- | --- | --- | --- | --- |
| NCCNC(=O)C(CN)(Cc1ccc(C(F)(F)F)cc1)Cc1ccc(C(F)(F)F)cc1 | 17.8 | 2.5 | 7.1 | 60 | – | – |
| CC(C)(C)c1ccc(CC(CNC(=N)N)(Cc2ccc(C(C)(C)C)cc2)C(=O)NCCCNC(=N)N)cc1 | 64 | 1 | 63 | – | ND(Insoluble) | – |
| CN(C)CCOC(=O)C(CN)(Cc1ccc(C(F)(F)F)cc1)Cc1ccc(C(F)(F)F)cc1 | 8.2 | 3.6 | 2.3 | 190 | – | 437 |
| N=C(N)NCCCNC(=O)C(CNC(=N)N)(Cc1ccc(C(F)(F)F)cc1)Cc1ccc(C(F)(F)F)cc1 | 171 | 2.2 | 78 | – | ND(Insoluble) | – |
| N=C(N)NCCCNC(=O)C(CNC(=N)N)(Cc1ccc2ccccc2c1)Cc1ccc2ccccc2c1 | 760 | 9.6 | 79 | – | ND(Insoluble) | – |
| CN(C)CCNC(=O)C(CN)(Cc1ccc(C(F)(F)F)cc1)Cc1ccc(C(F)(F)F)cc1 | 47 | 4.1 | 11.4 | 41 | – | – |
| CC(C)(C)c1ccc(CC(CN)(Cc2ccc(C(C)(C)C)cc2)C(=O)N[C@@H](CCCNC(=N)N)C(N)=O)cc1 | 158 | 1.2 | 136 | >4.8 | – | > 654 |
| N=C(N)NCCC[C@H](NC(=O)C(CN)(Cc1ccc2ccccc2c1)Cc1ccc2ccccc2c1)C(N)=O | 552 | 5.2 | 107 | 4 | – | 425 |
| CC(C)(C)c1ccc(CC(CN)(Cc2ccc(C(C)(C)C)cc2)C(=O)NCCN)cc1 | 6.1 | 0.6 | 10.6 | 1.7 | – | 18 |
| CN1CCN(C(=O)C(CN)(Cc2ccc(C(F)(F)F)cc2)Cc2ccc(C(F)(F)F)cc2)CC1 | 182 | 6.7 | 27 | 19.6 | – | 526 |
| N=C(N)NCCC[C@H](NC(=O)C(CN)(Cc1ccc(C(F)(F)F)cc1)Cc1ccc(C(F)(F)F)cc1)C(N)=O | > 634 | – | > 254 | – | – | 990 |
| CN(C)CCNC(=O)C(CN)(Cc1ccc(C(C)(C)C)cc1)Cc1ccc(C(C)(C)C)cc1 | 49 | 1.8 | 28 | 9.8 | – | – |
| NCCCNC(=O)C(CN)(Cc1ccc(C(F)(F)F)cc1)Cc1ccc(C(F)(F)F)cc1 | 30 | 2.8 | 11 | 72 | – | 790 |
| CN1CCN(C(=O)C(CN)(Cc2ccc(C(C)(C)C)cc2)Cc2ccc(C(C)(C)C)cc2)CC1 | 16.6 | 2.7 | 6.1 | 57 | – | 349 |
| CN(C)CCOC(=O)C(CN)(Cc1ccc(C(C)(C)C)cc1)Cc1ccc(C(C)(C)C)cc1 | 90 | 2.9 | 31 | 1.7 | – | 52 |
| CN(C)CCNC(=O)C(CN)(Cc1ccc2ccccc2c1)Cc1ccc2ccccc2c1 | 4.9 | 0.7 | 6.6 | 33 | – | 217 |
| CN(C)CCN1CCN(C(=O)C(CN)(Cc2ccc(C(C)(C)C)cc2)Cc2ccc(C(C)(C)C)cc2)CC1 | 12 | 2.3 | 5.2 | 65 | – | 337 |
| CN1CCN(C(=O)C(CN)(Cc2ccc3ccccc3c2)Cc2ccc3ccccc3c2)CC1 | 41 | 2.9 | 14 | 22 | – | – |
| CN(C)CCN1CCN(C(=O)C(CN)(Cc2ccc(C(F)(F)F)cc2)Cc2ccc(C(F)(F)F)cc2)CC1 | 69 | 3.6 | 19 | 58 | – | 1120 |
| CN(C)CCN1CCN(C(=O)C(CN)(Cc2ccc3ccccc3c2)Cc2ccc3ccccc3c2)CC1 | 18.5 | 2.6 | 7.2 | 57 | – | 409 |
| NCCCNC(=O)C(CN)(Cc1ccc2ccccc2c1)Cc1ccc2ccccc2c1 | 6.6 | 1.5 | 4.3 | 104 | – | 447 |
| CC(C)(C)c1ccc(CC(CN)(Cc2ccc(C(C)(C)C)cc2)C(=O)NCCCN)cc1 | 35 | 2.4 | 14.4 | 17.6 | – | 254 |
| CN(C)CCOC(=O)C(CN)(Cc1ccc2ccccc2c1)Cc1ccc2ccccc2c1 | 12.7 | 4.1 | 3.1 | 148 | – | 458 |
